Measurements: publication PMC11027041 (RSC Advances, 2024)

What was measured:
HDAC1 = HDAC1 (Homo sapiens, UniProt Q13547); test: In vitro HDAC enzyme assay; type: biochemical
HDAC3 = HDAC3 (Homo sapiens, UniProt O15379); test: In vitro HDAC enzyme assay; type: biochemical
HDAC4 = HDAC4 (Homo sapiens, UniProt P56524); test: In vitro HDAC enzyme assay; type: biochemical
HDAC5 = HDAC5 (Homo sapiens, UniProt Q9UQL6); test: In vitro HDAC enzyme assay; type: biochemical
HDAC6 = HDAC6 (Homo sapiens, UniProt Q9UBN7); test: In vitro HDAC enzyme assay; type: biochemical
Chain of HDAC6 (Q9UBN7 whole entry): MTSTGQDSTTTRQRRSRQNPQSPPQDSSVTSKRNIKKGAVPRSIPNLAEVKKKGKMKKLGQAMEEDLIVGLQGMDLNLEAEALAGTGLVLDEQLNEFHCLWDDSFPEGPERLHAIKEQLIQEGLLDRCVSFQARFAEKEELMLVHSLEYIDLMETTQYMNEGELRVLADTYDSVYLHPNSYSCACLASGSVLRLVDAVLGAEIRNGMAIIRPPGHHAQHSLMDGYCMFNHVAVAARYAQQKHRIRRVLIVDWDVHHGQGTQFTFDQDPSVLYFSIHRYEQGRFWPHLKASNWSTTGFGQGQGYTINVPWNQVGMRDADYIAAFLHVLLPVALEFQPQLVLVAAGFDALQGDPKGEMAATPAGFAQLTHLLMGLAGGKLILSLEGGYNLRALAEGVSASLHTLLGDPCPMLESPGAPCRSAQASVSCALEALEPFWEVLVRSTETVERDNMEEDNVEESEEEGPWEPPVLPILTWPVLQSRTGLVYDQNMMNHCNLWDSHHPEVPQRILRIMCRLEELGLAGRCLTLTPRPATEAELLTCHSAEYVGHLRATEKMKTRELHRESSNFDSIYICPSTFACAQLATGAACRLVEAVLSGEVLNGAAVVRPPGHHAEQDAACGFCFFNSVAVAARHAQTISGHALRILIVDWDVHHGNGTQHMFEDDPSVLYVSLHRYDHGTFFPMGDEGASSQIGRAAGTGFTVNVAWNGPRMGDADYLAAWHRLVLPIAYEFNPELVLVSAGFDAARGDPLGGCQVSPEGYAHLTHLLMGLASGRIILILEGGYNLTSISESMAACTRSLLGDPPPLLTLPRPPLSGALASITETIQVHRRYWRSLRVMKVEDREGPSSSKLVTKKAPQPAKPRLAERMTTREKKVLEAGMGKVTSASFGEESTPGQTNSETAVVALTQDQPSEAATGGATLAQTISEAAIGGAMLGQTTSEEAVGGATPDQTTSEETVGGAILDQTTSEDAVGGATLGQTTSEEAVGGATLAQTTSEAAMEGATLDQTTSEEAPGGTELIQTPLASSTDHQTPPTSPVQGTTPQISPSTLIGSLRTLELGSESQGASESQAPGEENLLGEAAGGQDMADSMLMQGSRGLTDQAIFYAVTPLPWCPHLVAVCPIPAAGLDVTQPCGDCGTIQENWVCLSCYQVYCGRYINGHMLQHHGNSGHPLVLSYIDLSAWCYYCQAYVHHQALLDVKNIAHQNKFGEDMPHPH

[1] = system: melanoma cell line SK-MEL-2; test: Cell viability assay; type: cell-based; conditions: Homo sapiens, SK-MEL-2, 72 h, read-out: Antiproliferative IC50 SK-MEL-2
[2] = system: normal bone marrow cells HS-5; test: Cell viability assay; type: cell-based; conditions: 72 h, read-out: Antiproliferative IC50 HS-5
In short: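 Cells grown in IMDM with 20% FBS, 100 U per mL penicillin and 100 μg per mL streptomycin, then plated in 96-well format. Test compound exposure was 72 h. Alamar blue solution (1 mM, as added) was then applied for a further 5–6 h, and […] was read at 530/590 nm. Data were normalized to vehicle, as means of three independent measurements (standard errors <20%), and IC50 was calculated.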

CCRF-CEM = test: NCI-60 antiproliferative screening; type: cell-based; conditions: Homo sapiens, read-out: percent inhibition
MOLT-4 = test: NCI-60 antiproliferative screening; type: cell-based; conditions: Homo sapiens, MOLT-4, read-out: percent inhibition
SR = test: NCI-60 antiproliferative screening; type: cell-based; conditions: Homo sapiens, read-out: percent inhibition
NCI-H460 = test: NCI-60 antiproliferative screening; type: cell-based; conditions: Homo sapiens, NCI-H460, read-out: percent inhibition
HCC-2998 = test: NCI-60 antiproliferative screening; type: cell-based; conditions: Homo sapiens, HCC 2998, read-out: percent inhibition
HCT-116 = test: NCI-60 antiproliferative screening; type: cell-based; conditions: Homo sapiens, HCT-116, read-out: percent inhibition
HCT-15 = test: NCI-60 antiproliferative screening; type: cell-based; conditions: Homo sapiens, HCT-15, read-out: percent inhibition
HT29 = test: NCI-60 antiproliferative screening; type: cell-based; conditions: Homo sapiens, HT-29, read-out: percent inhibition
SW-620 = test: NCI-60 antiproliferative screening; type: cell-based; conditions: Homo sapiens, SW-620, read-out: percent inhibition
SF-268 = test: NCI-60 antiproliferative screening; type: cell-based; conditions: Homo sapiens, SF-268, read-out: percent inhibition
SF-539 = test: NCI-60 antiproliferative screening; type: cell-based; conditions: Homo sapiens, SF-539, read-out: percent inhibition
SNB-19 = test: NCI-60 antiproliferative screening; type: cell-based; conditions: Homo sapiens, SNB-19, read-out: percent inhibition
SNB-75 = test: NCI-60 antiproliferative screening; type: cell-based; conditions: Homo sapiens, SNB-75, read-out: percent inhibition
LOX IMVI = test: NCI-60 antiproliferative screening; type: cell-based; conditions: Homo sapiens, read-out: percent inhibition
MDA-MB-435 = test: NCI-60 antiproliferative screening; type: cell-based; conditions: Homo sapiens, MDA-MB-435, read-out: percent inhibition
SK-MEL-2 = test: NCI-60 antiproliferative screening; type: cell-based; conditions: Homo sapiens, SK-MEL-2, read-out: percent inhibition
SK-MEL-28 = test: NCI-60 antiproliferative screening; type: cell-based; conditions: Homo sapiens, SK-MEL-28, read-out: percent inhibition
SK-MEL-5 = test: NCI-60 antiproliferative screening; type: cell-based; conditions: Homo sapiens, SK-MEL-5, read-out: percent inhibition
UACC-62 = test: NCI-60 antiproliferative screening; type: cell-based; conditions: Homo sapiens, UACC-62, read-out: percent inhibition
IGROV1 = test: NCI-60 antiproliferative screening; type: cell-based; conditions: Homo sapiens, IGROV-1, read-out: percent inhibition
OVCAR-5 = test: NCI-60 antiproliferative screening; type: cell-based; conditions: Homo sapiens, OVCAR-5, read-out: percent inhibition
SK-OV-3 = test: NCI-60 antiproliferative screening; type: cell-based; conditions: Homo sapiens, SK-OV-3, read-out: percent inhibition
ACHN = test: NCI-60 antiproliferative screening; type: cell-based; conditions: Homo sapiens, read-out: percent inhibition
CAKI-1 = test: NCI-60 antiproliferative screening; type: cell-based; conditions: Homo sapiens, CAKI-1, read-out: percent inhibition
TK-10 = test: NCI-60 antiproliferative screening; type: cell-based; conditions: Homo sapiens, TK-10, read-out: percent inhibition
UO-31 = test: NCI-60 antiproliferative screening; type: cell-based; conditions: Homo sapiens, UO-31, read-out: percent inhibition
DU-145 = test: NCI-60 antiproliferative screening; type: cell-based; conditions: Homo sapiens, DU-145, read-out: percent inhibition
MCF7 = test: NCI-60 antiproliferative screening; type: cell-based; conditions: Homo sapiens, MCF7, read-out: percent inhibition
MDA-MB-231/ATCC = test: NCI-60 antiproliferative screening; type: cell-based; conditions: Homo sapiens, MDA-MB-231, read-out: percent inhibition
HS 578T = test: NCI-60 antiproliferative screening; type: cell-based; conditions: Homo sapiens, read-out: percent inhibition
T-47D = test: NCI-60 antiproliferative screening; type: cell-based; conditions: Homo sapiens, T47D, read-out: percent inhibition
MDA-MB-468 = test: NCI-60 antiproliferative screening; type: cell-based; conditions: Homo sapiens, MDA-MB-468, read-out: percent inhibition
[3] = system: fifty-nine cancer cell lines; test: NCI-60 antiproliferative screening, panel summary; type: cell-based; conditions: read-out: percent inhibition of 55 cell lines

Chain of HDAC1 (Q13547 whole entry): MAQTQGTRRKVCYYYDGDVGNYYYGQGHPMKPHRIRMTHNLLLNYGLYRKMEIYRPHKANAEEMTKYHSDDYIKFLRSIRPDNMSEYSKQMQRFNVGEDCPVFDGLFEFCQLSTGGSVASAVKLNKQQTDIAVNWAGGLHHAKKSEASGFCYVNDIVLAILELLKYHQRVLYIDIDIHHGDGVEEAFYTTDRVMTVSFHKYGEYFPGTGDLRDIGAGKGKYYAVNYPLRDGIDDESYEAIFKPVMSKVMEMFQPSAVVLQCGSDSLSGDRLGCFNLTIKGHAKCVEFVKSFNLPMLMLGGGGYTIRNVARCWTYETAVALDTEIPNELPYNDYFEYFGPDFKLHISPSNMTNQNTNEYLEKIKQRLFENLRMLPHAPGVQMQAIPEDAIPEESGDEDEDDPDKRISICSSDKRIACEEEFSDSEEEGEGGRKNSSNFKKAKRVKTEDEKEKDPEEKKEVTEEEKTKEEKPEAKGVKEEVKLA
Chain of HDAC4 (P56524 whole entry): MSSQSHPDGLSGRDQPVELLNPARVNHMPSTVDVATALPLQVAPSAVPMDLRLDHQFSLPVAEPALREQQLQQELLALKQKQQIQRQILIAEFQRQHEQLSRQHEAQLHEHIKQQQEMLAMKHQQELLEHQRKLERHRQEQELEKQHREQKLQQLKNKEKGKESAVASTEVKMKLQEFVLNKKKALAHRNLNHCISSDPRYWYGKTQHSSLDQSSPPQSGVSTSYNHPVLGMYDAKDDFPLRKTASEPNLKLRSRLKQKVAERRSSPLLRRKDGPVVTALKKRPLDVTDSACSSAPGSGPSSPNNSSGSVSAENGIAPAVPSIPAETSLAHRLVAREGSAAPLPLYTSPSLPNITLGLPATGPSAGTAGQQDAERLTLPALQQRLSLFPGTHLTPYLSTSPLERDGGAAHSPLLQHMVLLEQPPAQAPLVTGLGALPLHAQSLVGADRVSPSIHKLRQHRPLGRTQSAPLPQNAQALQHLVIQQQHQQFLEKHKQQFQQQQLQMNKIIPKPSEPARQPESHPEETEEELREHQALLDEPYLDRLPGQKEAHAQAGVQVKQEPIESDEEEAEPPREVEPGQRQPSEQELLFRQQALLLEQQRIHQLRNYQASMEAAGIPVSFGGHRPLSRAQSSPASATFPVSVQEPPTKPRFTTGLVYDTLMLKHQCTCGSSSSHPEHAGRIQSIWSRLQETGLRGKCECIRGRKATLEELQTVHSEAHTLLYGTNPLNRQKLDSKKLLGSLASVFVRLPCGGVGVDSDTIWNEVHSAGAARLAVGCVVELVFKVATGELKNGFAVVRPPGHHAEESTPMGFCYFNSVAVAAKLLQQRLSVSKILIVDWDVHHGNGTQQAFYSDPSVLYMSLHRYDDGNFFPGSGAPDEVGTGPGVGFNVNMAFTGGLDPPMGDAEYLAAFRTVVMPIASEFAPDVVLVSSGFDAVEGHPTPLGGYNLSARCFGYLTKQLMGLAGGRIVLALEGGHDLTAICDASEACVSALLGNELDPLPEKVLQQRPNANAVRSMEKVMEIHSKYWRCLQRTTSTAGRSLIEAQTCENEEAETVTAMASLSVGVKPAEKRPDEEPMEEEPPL
Chain of HDAC5 (Q9UQL6 whole entry): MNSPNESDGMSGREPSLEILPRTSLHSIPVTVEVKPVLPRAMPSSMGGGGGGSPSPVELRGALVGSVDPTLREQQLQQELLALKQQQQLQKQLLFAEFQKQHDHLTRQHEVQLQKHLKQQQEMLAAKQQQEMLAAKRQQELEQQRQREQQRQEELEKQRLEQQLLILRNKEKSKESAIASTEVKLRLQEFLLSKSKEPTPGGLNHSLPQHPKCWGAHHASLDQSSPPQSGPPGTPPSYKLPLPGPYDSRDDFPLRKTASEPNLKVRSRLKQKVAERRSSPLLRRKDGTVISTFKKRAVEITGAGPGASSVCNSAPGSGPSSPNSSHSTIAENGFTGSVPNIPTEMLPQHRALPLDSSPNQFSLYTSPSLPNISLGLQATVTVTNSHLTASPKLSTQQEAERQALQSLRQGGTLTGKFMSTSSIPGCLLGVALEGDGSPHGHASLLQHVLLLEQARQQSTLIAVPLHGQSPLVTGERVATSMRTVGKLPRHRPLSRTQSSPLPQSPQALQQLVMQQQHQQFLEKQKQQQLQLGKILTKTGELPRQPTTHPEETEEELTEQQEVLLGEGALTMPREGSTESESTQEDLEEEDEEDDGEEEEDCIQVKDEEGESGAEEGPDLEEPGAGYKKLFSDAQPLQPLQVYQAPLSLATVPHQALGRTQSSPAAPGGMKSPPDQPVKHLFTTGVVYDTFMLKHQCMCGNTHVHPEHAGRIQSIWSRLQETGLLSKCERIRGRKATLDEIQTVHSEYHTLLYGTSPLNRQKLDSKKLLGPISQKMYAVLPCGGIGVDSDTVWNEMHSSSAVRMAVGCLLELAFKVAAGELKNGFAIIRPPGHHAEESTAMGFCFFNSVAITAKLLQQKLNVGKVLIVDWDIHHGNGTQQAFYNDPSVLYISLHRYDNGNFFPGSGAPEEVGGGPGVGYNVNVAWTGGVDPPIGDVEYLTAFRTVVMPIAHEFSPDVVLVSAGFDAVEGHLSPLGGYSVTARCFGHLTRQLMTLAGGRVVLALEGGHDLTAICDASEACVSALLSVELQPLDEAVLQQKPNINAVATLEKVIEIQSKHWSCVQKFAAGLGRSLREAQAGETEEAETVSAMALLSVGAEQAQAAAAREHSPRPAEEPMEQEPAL
Chain of HDAC3 (O15379 whole entry): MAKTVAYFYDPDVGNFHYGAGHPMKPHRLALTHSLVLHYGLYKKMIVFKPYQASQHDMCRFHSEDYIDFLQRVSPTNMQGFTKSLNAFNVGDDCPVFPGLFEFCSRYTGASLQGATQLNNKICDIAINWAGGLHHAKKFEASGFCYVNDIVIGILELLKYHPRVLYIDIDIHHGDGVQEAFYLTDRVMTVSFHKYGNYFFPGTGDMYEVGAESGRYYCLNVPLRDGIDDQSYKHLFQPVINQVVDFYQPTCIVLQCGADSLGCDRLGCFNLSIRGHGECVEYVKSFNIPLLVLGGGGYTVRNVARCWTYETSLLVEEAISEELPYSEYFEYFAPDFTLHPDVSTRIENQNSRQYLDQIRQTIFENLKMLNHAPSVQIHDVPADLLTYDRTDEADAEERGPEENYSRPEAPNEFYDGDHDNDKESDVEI
Chain of HDAC3 (Q9Y618 395-489 partner limits assumed): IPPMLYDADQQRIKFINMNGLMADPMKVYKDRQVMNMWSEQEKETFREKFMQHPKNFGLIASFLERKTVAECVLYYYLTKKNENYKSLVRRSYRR

IC50 (HDAC1): 8.73 ± 0.46 nM
inhibition at 0.5 µM (HDAC1; read-out: Inhibition% (inhibition rate, IR) against HDAC1, at a concentration of 500 nM, duplicate): 99.2%
IC50 (HDAC3): 32.1 ± 1.44 nM
IC50 (HDAC4): > 50000 nM
activity for HDAC4 (in words) (HDAC4): no activity
IC50 (HDAC5): > 50000 nM
activity for HDAC5 (in words) (HDAC5): no activity
IC50 (HDAC6): 4.5 ± 0.21 nM
IC50 [1]: 480 ± 10 nM
SMILES: COc1ccc(CN2[C@@H](C(=O)NCCCCCCC(=O)NO)Cc3c([nH]c4ccccc34)[C@@H]2C2CC2)cc1 [Compound 13d, (1S,3R)-1-Cyclopropyl-N-(7-(hydroxyamino)-7-oxoheptyl)-2-(4-methoxybenzyl)-2,3,4,9-tetrahydro-1H-pyrido[3,4-b]indole-3-carboxamide]
IC50 [2]: > 50000 nM
inhibition at 10 µM (CCRF-CEM): 80.3%
inhibition at 10 µM (MOLT-4): 87.8%
inhibition at 10 µM (SR): 84%
inhibition at 10 µM (NCI-H460): 93.6%
inhibition at 10 µM (HCC-2998): 100%
inhibition at 10 µM (HCT-116): 97.9%
inhibition at 10 µM (HCT-15): 91.2%
inhibition at 10 µM (HT29): 93.7%
inhibition at 10 µM (SW-620): 100%
inhibition at 10 µM (SF-268): 85.5%
inhibition at 10 µM (SF-539): 97.1%
inhibition at 10 µM (SNB-19): 93.3%
inhibition at 10 µM (SNB-75): 89.8%
inhibition at 10 µM (LOX IMVI): 100%
inhibition at 10 µM (MDA-MB-435): 100%
inhibition at 10 µM (SK-MEL-2): 100%
inhibition at 10 µM (SK-MEL-28): 90.2%
inhibition at 10 µM (SK-MEL-5): 100%
inhibition at 10 µM (UACC-62): 100%
inhibition at 10 µM (IGROV1): 100%
inhibition at 10 µM (OVCAR-5): 100%
inhibition at 10 µM (SK-OV-3): 100%
inhibition at 10 µM (ACHN): 99.3%
inhibition at 10 µM (CAKI-1): 96%
inhibition at 10 µM (TK-10): 100%
inhibition at 10 µM (UO-31): 92.3%
inhibition at 10 µM (DU-145): 90.6%
inhibition at 10 µM (MCF7): 93.6%
inhibition at 10 µM (MDA-MB-231/ATCC): 100%
inhibition at 10 µM (HS 578T): 100%
inhibition at 10 µM (T-47D): 100%
inhibition at 10 µM (MDA-MB-468): 95.9%
inhibition at 10 µM [3]: > 80%
